Screens as filed in PubChem.
Sampled rows, rich in hits. Any-hit rate of the full collection: about 2.6%.
Platelet DG rel: modulates dense granule release in human platelets; human platelet-rich plasma, SFLLRN dense granule ATP release, luminescence; inhibition, %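 (compounds screened at 7.5 µM in platelet-rich plasma)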; hit rate 0.22% among 300,000;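 active = mean replicate score, as percent of positive control, at or above 50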
SENP6 block: SENP6 protease inhibition | AID 2599 | hit rate 1.8% among 330,000 | Recombinant SENP6 catalytic domain, aminoluciferin luminescence | inhibition, % at 10 µM;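 active = inhibition above about 50% at the single tested dose, limit read from the data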
SENP1 inh: inhibitors of human SENP1 SUMO protease catalytic domain | inhibition, % at 10 µM | recombinant SENP1 catalytic domain, CyPet-SUMO1-YPet FRET cleavage | hit rate 0.21% among 360,000;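 active = inhibition at least 30% at 10 µM, raw YFP signal under a set limit, fluorescence ratio 0.5 to 1.5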
Target sequence (Q9P0U3 419-644 limits assumed): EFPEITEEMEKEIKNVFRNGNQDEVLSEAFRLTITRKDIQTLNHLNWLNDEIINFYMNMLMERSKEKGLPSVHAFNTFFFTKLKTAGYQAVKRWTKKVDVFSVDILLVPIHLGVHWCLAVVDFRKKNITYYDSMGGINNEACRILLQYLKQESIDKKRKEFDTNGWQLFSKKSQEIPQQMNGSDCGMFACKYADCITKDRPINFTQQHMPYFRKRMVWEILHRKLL
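Assay system – human recombinant His6-tagged SENP1 catalytic domain enzyme · Input – SENP1 enzyme, 20 pM final · Buffer or medium – Tris pH 8 buffer plus EDTA, NaCl, BME, BSA, NP40, catalase · Schedule – 50 min reaction at room temperature · Technique – FRET read of cyan and yellow fluorescence · Control set – no-enzyme wells low, DMSO-plus-enzyme wells high control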
SENP8 block-1: SENP8 protease inhibition; purified SENP8, Z-RLRGG-aminoluciferin cleavage, luminescence; Q96LD8; hit rate 1.2% among 330,000; inhibition, % at 10 µM; in the data active = inhibition above about 50%
SENP8 block-2: inhibitors of human SENP8 protease; recombinant SENP8, Nedd8 substrate fluorescence; inhibition, % at 20 µM; hit rate 0.64% among 360,000; in the data active = inhibition mostly above about 40%, no sharp cut-off; inactive = mostly below about 27%
SENP7 inh: SENP7 protease inhibition; recombinant SENP7, Z-RLRGG-aminoluciferin luminescence, 40 min; Q9BQF6; hit rate 1.5% among 330,000; inhibition, % at 5 µM; AID 434973;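 active = inhibition above about 50% at the single test dose, limit read from the data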
Target sequence (Q9BQF6 706-1050 limits assumed): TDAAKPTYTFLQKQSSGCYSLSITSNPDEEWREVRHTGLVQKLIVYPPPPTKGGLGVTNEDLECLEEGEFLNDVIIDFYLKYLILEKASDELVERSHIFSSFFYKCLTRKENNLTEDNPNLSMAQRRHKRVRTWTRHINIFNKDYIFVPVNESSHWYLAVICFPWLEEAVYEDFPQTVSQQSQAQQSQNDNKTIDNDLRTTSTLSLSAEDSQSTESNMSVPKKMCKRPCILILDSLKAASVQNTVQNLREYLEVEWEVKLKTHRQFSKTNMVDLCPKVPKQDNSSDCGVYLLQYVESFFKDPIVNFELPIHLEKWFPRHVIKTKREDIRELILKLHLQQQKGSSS
SENP8 conf: confirmation of human SENP8 protease inhibitors. inhibition, % at 12.5 µM. shares compounds with SENP7 inh. hit rate 40% among 6,200. Recombinant SENP8, Z-RLRGG-aminoluciferin luminescence, 60 min;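 active = mean inhibition across replicates above about 50%, limit read from the data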
SENP6 confirm: confirmation of human SENP6 protease inhibitors | inhibition, % at 12.5 µM | AID 488915 | recombinant SENP6, Z-RLRGG-aminoluciferin luminescence | shares compounds with SENP7 inh | hit rate 58% among 6,200
SENP7 conf: human SENP7 inhibition, confirmed; shares compounds with SENP7 inh; recombinant SENP7, Z-RLRGG-aminoluciferin luminescence, 40 min; inhibition, % at 12.5 µM; hit rate 69% among 6,200
Casp3 SENP sel: inhibits human caspase-3 in SENP selectivity test | inhibition, % at 12.5 µM | purified caspase-3, Z-DEVD-aminoluciferin luminescence, 60 min | shares compounds with SENP7 inh | hit rate 60% among 6,200;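 active = mean inhibition above about 50%, limit read from the data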
SENP luc ctr: interferes with luciferase luminescence in SENP counter-screen; shares compounds with SENP7 inh; Pre-incubated SENP8/Z-RLRGG-aminoluciferin, luciferase luminescence interference; inhibition, % at 12.5 µM; hit rate 39% among 6,200; AID 488919;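 active = mean inhibition above about 50% when retested at one dose, limit read from the data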
A number is an active result; – = inactive; · = no result given.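 Rule for the calls, unless noted: active = mean inhibition above about 50% in the one-dose retest (limit read from the data); inactive = the rest.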

SMILES	Platelet DG rel	SENP6 block	SENP1 inh	SENP8 block-1	SENP8 block-2	SENP7 inh	SENP8 conf	SENP6 confirm	SENP7 conf	Casp3 SENP sel	SENP luc ctr
CCn1c(SCC(=O)N(Cc2ccccc2)C2CCS(=O)(=O)C2)nc2ccccc2c1=O (stereo not given)	–	–	–	–	–	–	·	·	·	·	·
COc1ccsc1NC(=O)OCc1ccc(Cl)cc1	–	50.5	–	–	–	–	57.9	56.3	84.5	55.2	62.5
CC(C)Oc1ccccc1OCCCOc1cccc2cccnc12	–	–	–	–	–	–	·	·	·	·	·
Cc1ccc(Cl)cc1N1CCN(S(=O)(=O)c2cccc(S(=O)(=O)N3CCCC3)c2)CC1	–	–	–	–	–	–	·	·	·	·	·
CC(C)Oc1ccc(CCNC(=O)C2CCC(=O)N(Cc3cccc(F)c3)C2)cc1 (stereo not given)	–	–	–	–	–	–	·	·	·	·	·
COc1cccc(C(=O)Nc2ccc3[nH]ncc3c2)c1	–	–	–	–	–	–	·	·	·	·	·
CSc1nc(/C=C2\C=Nc3ccccc32)c(O)n1C	70	73	–	54	–	52	76	74	89	71	65
CCc1nn2cc(-c3ccccc3)nc2s1	–	94	–	89	–	96	–	94	101	95	84
CSc1ncccc1C(=O)OCC(=O)c1cc(C)n(CC2CCCO2)c1C (stereo not given)	–	88	–	83	–	78	92	92	99	93	–
COC(=O)c1nn(-c2ccc3c(c2)OCO3)cc1O	–	72	–	–	–	79	67	64	90	91	72
Nc1cc(Cl)nc(N/N=C/c2c(O)ccc3ccccc23)n1	–	57.9	48.0	–	–	–	–	–	84.5	–	–
Cn1c(C(=O)Nc2ccc3c(c2)OCO3)cc2sccc21	–	71	–	–	–	63	59	61	88	–	–
O=C(CCC(=O)N(CC(=O)NC1CCCCC1)Cc1ccccc1)Nc1nccs1	–	–	–	–	–	–	·	·	·	·	·
CCOc1ccc(S(=O)(=O)Nc2ccccc2C(=O)NCc2ccco2)cc1	–	–	–	–	–	–	·	·	·	·	·
O=C(N/N=C/c1ccc2c(c1)OCO2)c1ccc2c(c1)OCO2	–	–	–	–	–	–	·	·	·	·	·
COc1ccc(C(=O)Nc2ccc(C3(C#N)CCCC3)cc2)cc1	–	–	–	–	–	–	·	·	·	·	·
COc1cccc(C(=O)O/N=C(\N)c2ccc([N+](=O)[O-])cc2)c1	–	–	–	–	–	–	·	·	·	·	·
CCOc1ccccc1/C=c1\sc2ncnn2c1=O	–	–	–	–	–	–	·	·	·	·	·
O=C(OCC1COc2ccccc2O1)c1c(F)cccc1F (stereo not given)	–	–	–	–	–	83	–	–	–	–	–
CC1SC(=NC(=O)c2ccncc2)NC1=O (stereo not given)	–	–	–	–	–	–	·	·	·	·	·
Nc1ccc(-n2nc3ccccc3n2)cc1	–	–	–	–	–	64	–	56	87	60	67
N/C(=N\OC(=O)c1ccccc1F)c1cccc([N+](=O)[O-])c1	–	–	–	–	–	64	–	–	78	51	–
O=C(O)c1ccc(NC2=C/C(=N/S(=O)(=O)c3ccccc3)c3ccccc3C2=O)cc1	·	93	–	87	61	60	95	98	92	–	–
COc1ccc(OC)c(C(=O)c2ccc(C(=O)Nc3ccc4ccccc4c3)cc2)c1	–	–	–	–	–	–	·	·	·	·	·
CCCc1cc(=O)n2c([nH]c3ccccc32)c1C#N	–	51.1	–	–	–	–	–	–	51.1	53.0	–
SMILES	Platelet DG rel	SENP6 block	SENP1 inh	SENP8 block-1	SENP8 block-2	SENP7 inh	SENP8 conf	SENP6 confirm	SENP7 conf	Casp3 SENP sel	SENP luc ctr
Cc1ccsc1/C=N/NC(=O)c1ccc2c(c1)OCCO2	–	79.1	–	65.4	–	83.1	84.0	79.4	95.2	90.4	80.6
CCCCNC(=O)C1CCN(Cc2ccccn2)CC1	–	–	–	–	–	–	·	·	·	·	·
Cc1ccc(C(=O)Nc2cccc(C(=O)O)c2)cc1S(=O)(=O)N1CCOCC1	–	61	–	57	–	–	73	68	89	50	–
CC(=O)c1ccc(NC(=O)c2cnn3ccccc23)cc1	–	56.1	–	–	–	–	–	–	73.4	72.7	59.6
O=C(c1ccncc1)N1CCCC(N2CCN(c3ccc(F)cc3)CC2)C1 (stereo not given)	–	–	–	–	–	–	·	·	·	·	·
COc1ccc(C=Nc2cccc3c(=O)[nH][nH]c(=O)c23)c2ccccc12	–	–	–	–	–	–	·	·	·	·	·
Nn1c(SCc2ccc(Br)cc2)nnc1-c1cccnc1	–	–	–	–	–	–	·	·	·	·	·
NS(=O)(=O)c1ccc(NC2=CC(=O)C(=O)c3ccccc32)cc1	–	87	–	88	50	–	–	94	84	–	–
CSc1nsc(N/N=C/c2ccc3c(c2)OCO3)c1C#N	–	–	–	–	–	52.8	–	–	–	–	–
O=C1c2ccccc2C(c2nnnn2Cc2ccccc2)N1CCCn1ccnc1 (stereo not given)	·	·	–	·	–	·	·	·	·	·	·
O=C1C=C(Nc2ccc(O)cc2)C(=O)c2ccccc21	74	97	–	96	–	96	64	98	103	97	53
N/C(=N\OC(=O)c1ccccc1Br)c1cccc([N+](=O)[O-])c1	–	85	–	66	–	82	59	52	83	51	66
COc1ccc(C(=O)Nc2ccc3ccccc3c2)cc1	–	87.9	–	85.7	–	96.2	–	83.9	99.5	80.4	–
Cc1cc(C(=O)COc2cccc3cccnc23)c(C)n1C	–	79	–	–	–	–	–	–	–	–	–
COc1cc(NC(=O)c2cc3sccc3n2C)cc(OC)c1	–	64	–	50	–	66	–	60	84	–	65
NNc1nc2c(-c3ccc(F)cc3)nnn2c2ccccc12	–	97	–	92	–	92	–	81	71	78	–
